Results from ChEMBL document CHEMBL1140894, “Non-vanillyl resiniferatoxin analogues as potent and metabolically stable transient receptor potential vanilloid 1 agonists” (Bioorg Med Chem, 2009).
Activity calls are given as the source filed them. The rule behind the calls is not given here.

Experiments:
[1] = target: T1, Transient receptor potential cation channel subfamily V member 1 (Rattus norvegicus, UniProt O35433); assay: Displacement of [3H]RTX form rat TRPV1 receptor expressed in CHO/VR1 cell system; assay type: cell-based
T1 sequence (O35433 whole entry): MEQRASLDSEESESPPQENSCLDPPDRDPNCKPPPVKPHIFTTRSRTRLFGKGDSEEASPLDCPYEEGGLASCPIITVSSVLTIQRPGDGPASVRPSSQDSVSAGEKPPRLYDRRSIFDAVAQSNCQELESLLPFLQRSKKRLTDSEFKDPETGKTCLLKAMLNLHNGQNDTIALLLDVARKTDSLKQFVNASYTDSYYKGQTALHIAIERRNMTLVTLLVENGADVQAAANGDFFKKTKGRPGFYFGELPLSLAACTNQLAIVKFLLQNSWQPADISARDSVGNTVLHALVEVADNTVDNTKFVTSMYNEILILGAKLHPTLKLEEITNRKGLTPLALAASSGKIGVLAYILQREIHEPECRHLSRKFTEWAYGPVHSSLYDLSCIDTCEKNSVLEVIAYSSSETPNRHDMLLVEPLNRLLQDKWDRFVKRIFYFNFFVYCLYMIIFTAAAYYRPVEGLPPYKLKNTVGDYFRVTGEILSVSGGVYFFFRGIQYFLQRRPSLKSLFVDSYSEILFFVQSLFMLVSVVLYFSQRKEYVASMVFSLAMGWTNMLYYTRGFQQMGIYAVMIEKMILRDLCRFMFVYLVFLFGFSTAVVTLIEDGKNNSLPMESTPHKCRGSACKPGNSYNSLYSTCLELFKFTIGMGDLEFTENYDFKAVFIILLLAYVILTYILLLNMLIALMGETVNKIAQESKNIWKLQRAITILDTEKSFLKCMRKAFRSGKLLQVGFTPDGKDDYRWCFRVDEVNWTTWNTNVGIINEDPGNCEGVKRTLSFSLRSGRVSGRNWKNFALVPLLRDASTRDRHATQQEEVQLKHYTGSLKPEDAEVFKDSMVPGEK

[2] = target: T1, Transient receptor potential cation channel subfamily V member 1; assay: Agonist activity at rat TRPV1 receptor expressed in CHO cells assessed as calcium uptake; assay type: functional, cell-based
[3] = target: Transient receptor potential cation channel subfamily V member 1 (Rattus norvegicus) (UniProt O35433); assay: Activity at rat TRPV1 receptor expressed in CHO cells assessed as changes in intracellular calcium levels at 75 pM by calcium imaging; assay type: cell-based
Transient receptor potential cation channel subfamily V member 1 (Rattus norvegicus), sequence (O35433 whole entry): as above

[4] = Metabolic stability in Sprague-Dawley rat plasma at 10 ug/mL after 240 mins by HPLC; assay type: ADME, cell-free; conditions: read-out: Stability
Summary of the method: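 Compound added to pre-warmed rat plasma to a final 10 μg/mL and incubated 240 min. Stopped with methanol at 0 and 240 min and quantified by LC-MS. Expressed as percent of initial concentration remaining.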

[5] = Metabolic stability in Sprague-Dawley rat liver microsomes at 10 ug/mL after 60 mins by HPLC; assay type: ADME, Microsome; conditions: read-out: Stability
[6] = target: Transient receptor potential cation channel subfamily V member 1 (Rattus norvegicus) (UniProt O35433); assay: Agonist activity at rat TRPV1 receptor expressed in CHO cells assessed as calcium uptake relative to capsaicin; assay type: functional, cell-based

| SMILES | Ki [1] [nM] | EC50 [2] [nM] | Activity [3] | remaining at 4 h, 10 ug/mL [4] [%] | remaining at 1 h, 10 ug/mL [5] [%] | Activity [6] [%] |
| --- | --- | --- | --- | --- | --- | --- |
| C=C(C)[C@@]12C[C@@H](C)[C@@]34OC(Cc5ccccc5)(O[C@@H]1[C@@H]3C=C(COC(=O)Cc1cccc(F)c1F)C[C@]1(O)C(=O)C(C)=C[C@@H]41)O2 | 3.53 | 9.1 |  |  |  |  |
| C=C(C)[C@@]12C[C@@H](C)[C@@]34OC(Cc5ccccc5)(O[C@@H]1[C@@H]3C=C(COC(=O)Cc1c(F)cccc1F)C[C@]1(O)C(=O)C(C)=C[C@@H]41)O2 | 2.69 | 11.3 |  |  |  |  |
| C=C(C)[C@]12C[C@@H](C)[C@@]34O[C@](Cc5ccccc5)(O[C@@H]1[C@@H]3C=C(COC(=O)Cc1ccc(O)c(OC)c1)C[C@]1(O)C(=O)C(C)=C[C@@H]41)O2 [RESINIFERATOXIN] | 0.0426 | 0.27 | Active | 71.7 | 57.6 |  |
| C=C(C)[C@@]12C[C@@H](C)[C@@]34OC(Cc5ccccc5)(O[C@@H]1[C@@H]3C=C(COC(=O)Cc1cc(F)ccc1F)C[C@]1(O)C(=O)C(C)=C[C@@H]41)O2 | 0.4 | 4.21 |  |  |  |  |
| C=C(C)[C@@]12C[C@@H](C)[C@@]34OC(Cc5ccccc5)(O[C@@H]1[C@@H]3C=C(COC(=O)Cc1c(F)c(F)c(F)c(F)c1F)C[C@]1(O)C(=O)C(C)=C[C@@H]41)O2 | 135 |  |  |  |  | 23 |
| C=C(C)[C@@]12C[C@@H](C)[C@@]34OC(Cc5ccccc5)(O[C@@H]1[C@@H]3C=C(COC(=O)Cc1ccc(NS(C)(=O)=O)cc1)C[C@]1(O)C(=O)C(C)=C[C@@H]41)O2 | 6.81 | 1.78 |  |  |  |  |
| C=C(C)[C@@]12C[C@@H](C)[C@@]34OC(Cc5ccccc5)(O[C@@H]1[C@@H]3C=C(CNC(=O)Cc1ccc(NS(C)(=O)=O)cc1)C[C@]1(O)C(=O)C(C)=C[C@@H]41)O2 | 320 | 375 |  |  |  |  |
| C=C(C)[C@@]12C[C@@H](C)[C@@]34OC(Cc5ccccc5)(O[C@@H]1[C@@H]3C=C(COC(=O)Cc1ccc(NS(C)(=O)=O)c(OC)c1)C[C@]1(O)C(=O)C(C)=C[C@@H]41)O2 | 0.228 | 0.106 |  | 90.8 | 81.4 |  |
| C=C(C)[C@@]12C[C@@H](C)[C@@]34OC(Cc5ccccc5)(O[C@@H]1[C@@H]3C=C(COC(=O)Cc1ccc(F)cc1F)C[C@]1(O)C(=O)C(C)=C[C@@H]41)O2 | 0.89 | 1.8 |  | 88.3 | 57.9 |  |
| C=C(C)[C@@]12C[C@@H](C)[C@@]34OC(Cc5ccccc5)(O[C@@H]1[C@@H]3C=C(COC(=O)Cc1ccccc1F)C[C@]1(O)C(=O)C(C)=C[C@@H]41)O2 |  | 4.65 |  |  |  |  |
| C=C(C)[C@@]12C[C@@H](C)[C@@]34OC(Cc5ccccc5)(O[C@@H]1[C@@H]3C=C(COC(=O)Cc1cc(F)cc(F)c1)C[C@]1(O)C(=O)C(C)=C[C@@H]41)O2 | 8.3 | 59 |  |  |  |  |
| C=C(C)[C@@]12C[C@@H](C)[C@@]34OC(Cc5ccccc5)(O[C@@H]1[C@@H]3C=C(COC(=O)Cc1ccc(F)c(F)c1)C[C@]1(O)C(=O)C(C)=C[C@@H]41)O2 | 0.98 | 5.5 |  |  |  |  |
| C=C(C)[C@@]12C[C@@H](C)[C@@]34OC(Cc5ccccc5)(O[C@@H]1[C@@H]3C=C(COC(=O)Cc1cccc(F)c1)C[C@]1(O)C(=O)C(C)=C[C@@H]41)O2 | 2.4 | 1.92 |  |  |  |  |
| C=C(C)[C@@]12C[C@@H](C)[C@@]34OC(Cc5ccccc5)(O[C@@H]1[C@@H]3C=C(COC(=O)Cc1ccc(NS(C)(=O)=O)c(F)c1)C[C@]1(O)C(=O)C(C)=C[C@@H]41)O2 | 0.84 | 2.45 |  |  |  |  |
| C=C(C)[C@@]12C[C@@H](C)[C@@]34OC(Cc5ccccc5)(O[C@@H]1[C@@H]3C=C(COC(=O)Cc1ccc(F)cc1)C[C@]1(O)C(=O)C(C)=C[C@@H]41)O2 | 3.1 | 3.88 |  |  |  |  |
